Experimental data as given in ChEMBL document CHEMBL1255487, “Preclinical evaluation of the antifolate QN254, 5-chloro- N'6'-(2,5-dimethoxy-benzyl)-quinazoline-2,4,6-triamine, as an antimalarial drug candidate” (Antimicrob Agents Chemother, 2010).
The source made the active and inactive calls. The rule behind the calls is not given here.

Legend:
Mus musculus [1] = test: Toxicity in NMRI mice (Mus musculus) infected with Plasmodium berghei ANKA at 30 mg/kg, perorally administered as single dose measured up to 30 days postinfection; type: organism-based; parameters: dose 30 mg/kg, route oral; settings: in vivo, po, 720 h
[2] = Clearance in Wistar rat at 5 mg/kg, iv; type: ADME, organism-based; parameters: dose 5 mg/kg, route intravenous; settings: in vivo
Procedure, shortened: (§1)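 Rats dosed with 25 mg/kg p.o. as a 2.5 mg/ml suspension in 0.5% CMC, or with 5 mg/kg i.v. at 1 mg/ml in 10% NMP, 30% PEG 400 and 60% of 10% vitamin E-TPGS. Plasma sampled over time, extracted with acidified acetonitrile (8:1) and quantified by LC-MS, LLOQ 12 ng/ml.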

[3] = Cmax in CD-1 mouse at 25 mg/kg, po; type: ADME, organism-based; parameters: dose 25 mg/kg, route oral; settings: in vivo
Procedure, shortened: (§2)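 Mice dosed with 25 mg/kg p.o. as a 2.5 mg/ml suspension in 0.5% CMC, or with 5 mg/kg i.v. at 1 mg/ml in 10% NMP, 30% PEG 400 and 60% of 10% vitamin E-TPGS. Blood sampled at several time points. Plasma extracted with acidified acetonitrile (8:1) and quantified by LC-MS, LLOQ 12 ng/ml.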

Plasmodium berghei [4] = test: Antimalarial activity against Plasmodium berghei ANKA infected in NMRI mice (Mus musculus) assessed as reduction in parasitemia at 100 mg/kg, perorally administered as single dose measured on day 3 postinfection; type: functional; parameters: scale not given: the % may be the effect or the level left; settings: route oral
Procedure, shortened: (§3)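 P. berghei ANKA given intravenously to groups of 5 female NMRI mice (20–22 g): 0.2 ml of 1 × 10^8 parasitized erythrocytes/ml from a donor mouse. Oral dosing in 0.5% carboxymethyl cellulose. Parasitemia counted by microscopy. Activity is the control-minus-treated parasitemia difference, expressed as percent of untreated controls.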

Mus musculus [5] = test: Toxicity in NMRI mice (Mus musculus) infected with Plasmodium berghei ANKA at 3 times 100 mg/kg, perorally measured up to 30 days postinfection; type: organism-based; parameters: dose 100 mg/kg, route oral; settings: in vivo, po, 720 h
Mus musculus [6] = test: Toxicity in NMRI mice (Mus musculus) infected with Plasmodium berghei ANKA at 3 times 60 mg/kg, perorally measured up to 30 days postinfection; type: organism-based; parameters: dose 60 mg/kg, route oral; settings: in vivo, po, 720 h
Plasmodium berghei [7] = test: Antimalarial activity against Plasmodium berghei ANKA infected in NMRI mice (Mus musculus) assessed as survival rate at 60 mg/kg, perorally administered as single dose; type: functional; settings: route oral
Procedure, shortened: (§4)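 Infection: 5 female NMRI mice (20–22 g) per group, inoculated intravenously with 0.2 ml of donor blood at 1 × 10^8 parasitized erythrocytes/ml. Oral administration in 0.5% carboxymethyl cellulose. Survival time recorded up to 30 days after infection and averaged per group.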

[8] = AUC in Wistar rat at 25 mg/kg, po; type: ADME, organism-based; parameters: dose 25 mg/kg, route oral; settings: plasma; procedure, shortened: as §1
[9] = Cmax in Wistar rat at 25 mg/kg, po; type: ADME, organism-based; parameters: dose 25 mg/kg, route oral; settings: in vivo; procedure, shortened: as §1
[10] = Tmax in Wistar rat at 25 mg/kg, po; type: ADME, organism-based; parameters: dose 25 mg/kg, route oral; settings: in vivo; procedure, shortened: as §1
Plasmodium berghei [11] = test: Antimalarial activity against Plasmodium berghei ANKA infected in NMRI mice (Mus musculus) assessed as mean survival time at 3 times 60 mg/kg, perorally; type: functional, organism-based; parameters: dose 60 mg/kg
[12] = Tmax in CD-1 mouse at 25 mg/kg, po; type: ADME, organism-based; parameters: dose 25 mg/kg, route oral; settings: in vivo; procedure, shortened: as §2
Plasmodium falciparum [13] = test: Antimalarial activity against pyrimethamine-resistant Plasmodium falciparum clinical isolate harboring S108N, N51I mutation in DHFR assessed as decrease in parasitaemia; type: functional, organism-based
Procedure, shortened: (§5)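 P. falciparum grown in RPMI 1640 with 10% (v/v) human serum, 25 mM bicarbonate, 2 mM glutamine, 25 mM HEPES, 5 nM para-aminobenzoic acid and 23 nM folic acid. Parasites exposed to a concentration series. Read-out is [3H]hypoxanthine incorporation into nucleic acid. IC50 taken from non-linear regression of the dose–response curve.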

Rattus norvegicus = test: Toxicity in Wistar rat assessed as occurrence of bone marrow degeneration at => 50 mg/kg, po after 2 weeks; type: organism-based; parameters: dose 50 mg/kg, route oral; settings: in vivo, 336 h
Procedure, shortened: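 Male Wistar rats, about 10 weeks old (254–292 g), 5 per group, gavaged daily with 50, 150 or 500 mg/kg/day. Vehicle was 10% of 1% aqueous Solutol HS15 plus 90% of 0.5% aqueous methylcellulose; exploratory 2-week design. Clinical observations, body weight, food intake, hematology, clinical chemistry and gross pathology recorded. Histopathology covered gross lesions and selected organs in the control and low-dose groups.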

Plasmodium berghei [14] = test: Antimalarial activity against Plasmodium berghei ANKA infected in NMRI mice (Mus musculus) assessed as cure rate at 3 times 60 mg/kg, perorally measured on day 3 postinfection; type: functional; settings: route oral
Procedure, shortened: (§6)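 Female NMRI mice (20–22 g), 5 per group, infected intravenously with 0.2 ml of 1 × 10^8 parasitized erythrocytes/ml from a fresh donor mouse. Compound suspended in 0.5% carboxymethyl cellulose and given orally. Survival followed to day 30 post-infection; an animal was scored cured if it survived to day 30 without parasites.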

Plasmodium falciparum [15] = test: Antimalarial activity against pyrimethamine-resistant Plasmodium falciparum clinical isolate harboring S108N, C59R mutation in DHFR assessed as decrease in parasitaemia; type: functional, organism-based; procedure, shortened: as §5
Plasmodium berghei [16] = test: Antimalarial activity against Plasmodium berghei ANKA infected in NMRI mice (Mus musculus) assessed as mean survival time at 3 times 100 mg/kg, perorally; type: functional, organism-based; parameters: dose 100 mg/kg
Plasmodium berghei [17] = test: Antimalarial activity against Plasmodium berghei ANKA infected in NMRI mice (Mus musculus) assessed as survival rate at 30 mg/kg, perorally administered as single dose; type: functional; settings: route oral; procedure, shortened: as §4
Mus musculus [18] = test: Toxicity in NMRI mice (Mus musculus) infected with Plasmodium berghei ANKA at 10 mg/kg, perorally administered as single dose measured up to 30 days postinfection; type: organism-based; parameters: dose 10 mg/kg, route oral; settings: in vivo, po, 720 h
Plasmodium berghei [19] = test: Antimalarial activity against Plasmodium berghei ANKA infected in NMRI mice (Mus musculus) assessed as cure rate at 15 mg/kg, perorally administered as single dose measured on day 3 postinfection; type: functional; settings: route oral; procedure, shortened: as §6
Plasmodium berghei [20] = test: Antimalarial activity against Plasmodium berghei ANKA infected in NMRI mice (Mus musculus) assessed as reduction in parasitemia at 3 times 100 mg/kg, perorally measured on day 3 postinfection; type: functional; parameters: scale not given: the % may be the effect or the level left; settings: route oral; procedure, shortened: as §3
Plasmodium berghei [21] = test: Antimalarial activity against Plasmodium berghei ANKA infected in NMRI mice (Mus musculus) assessed as reduction in parasitemia at 10 mg/kg, perorally administered as single dose measured on day 3 postinfection; type: functional; parameters: scale not given: the % may be the effect or the level left; settings: route oral; procedure, shortened: as §3
[22] = AUC (0 to 24 hrs) in Wistar rat at 50 mg/kg, po; type: ADME, organism-based; parameters: time < 24 hr, dose 50 mg/kg, route oral; settings: plasma
Plasmodium berghei [23] = test: Antimalarial activity against Plasmodium berghei ANKA infected in NMRI mice (Mus musculus) assessed as cure rate at 100 mg/kg, perorally administered as single dose measured on […]; type: functional; settings: route oral; procedure, shortened: as §6
[24] = Half life in Wistar rat at 5 mg/kg, iv; type: ADME, organism-based; parameters: dose 5 mg/kg, route intravenous; settings: in vivo; procedure, shortened: as §1
Plasmodium berghei [25] = test: Antimalarial activity against Plasmodium berghei ANKA infected in NMRI mice (Mus musculus) assessed as cure rate at 3 times 100 mg/kg, perorally measured on […]; type: functional; settings: route oral; procedure, shortened: as §6
Plasmodium berghei [26] = test: Antimalarial activity against Plasmodium berghei ANKA infected in NMRI mice (Mus musculus) assessed as reduction in parasitemia at 3 times 30 mg/kg, perorally measured on day 3 postinfection; type: functional; parameters: scale not given: the % may be the effect or the level left; settings: route oral; procedure, shortened: as §3
Plasmodium berghei [27] = test: Antimalarial activity against Plasmodium berghei ANKA infected in perorally dosed NMRI mice (Mus musculus) assessed as reduction in parasitemia administered as single dose measured on day 3 postinfection; type: functional; settings: po, 72 h

COc1ccc(OC)c(CNc2ccc3nc(N)nc(N)c3c2Cl)c1
Activity (Mus musculus [1]): 0% | clearance [2]: 17 mL/min/kg | Cmax [3]: 5.1 µM | Activity (Plasmodium berghei [4]): >99.99% | Activity (Mus musculus [5]): 80% | Activity (Mus musculus [6]): 40% | Survival (Plasmodium berghei [7]): 12 days | AUC [8]: 67.3 µM·h | Cmax [9]: 2.8 µM | Tmax [10]: 4 h | Activity (Plasmodium berghei [11]): inactive | Tmax [12]: 4 h | IC50 (Plasmodium falciparum [13]): 4.48 nM | Activity (Rattus norvegicus): Toxic | Activity (Plasmodium berghei [14]): 60% | IC50 (Plasmodium falciparum [15]): 4.48 nM | Activity (Plasmodium berghei [16]): inactive | Survival (Plasmodium berghei [17]): 8.1 days | Activity (Mus musculus [18]): 0% | Activity (Plasmodium berghei [19]): 0% | Activity (Plasmodium berghei [20]): >99.99% | Activity (Plasmodium berghei [21]): 59% | AUC(0-t) at 24 h [22]: 27600 ng·h/mL | Activity (Plasmodium berghei [23]): 50% | half-life [24]: 3.5 h | Activity (Plasmodium berghei [25]): 20% | Activity (Plasmodium berghei [26]): >99.99% | ED50 (Plasmodium berghei [27]): 7.2 mg/kg | ED90 (Plasmodium berghei [27]): 12.4 mg/kg
